Test results: ChEMBL document CHEMBL1131054, “Synthesis and structure-activity relationships of 2-pyrazinylcarboxamidobenzoates and beta-ionylideneacetamidobenzoates with retinoidal activity” (1998)

Columns and labels:
Assay type in all cases: functional
[1] = system: HL-60; assay: Percent differentiation of human promyelocytic leukemia (HL60) cells at 10e -6M concentration in culture medium
Method in brief: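 HL60 cells in RPMI-1640 with 10% FBS, 2 mM L-glutamine and gentamycin were exposed for 4 days to compound at 10⁻⁶ M final, diluted from a DMSO stock, at 1×10^5 cells/mL. Differentiation was scored by NBT reduction: 30 min at 37 °C with 0.2% NBT plus 200 ng/mL PMA. At least 200 cells were counted by light microscopy, blue cells scored as differentiated.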

[2] = system: P19; assay: Percent aggregation of mouse embryonal carcinoma (P19) cells 10e-6 M concentration in culture medium
Method in brief: (§1)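 P19 mouse embryonal carcinoma cells grown in α-MEM with 7.5% calf serum, 2.5% fetal calf serum and gentamycin at 37 °C, 5% CO2. Cells trypsinized, replated at 2×10^5 cells/mL, dosed from DMSO stock at 10⁻⁶ M final, redosed with fresh medium after 2 days, diluted 3 days later and counted 2 days after that. Read-out is percent of aggregates with neural outgrowth. Run in triplicate.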

[3] = system: P19; assay: percent aggregation of mouse embryonal carcinoma (P19) cells 10e -6M concentration in culture medium; method in brief: as §1

Compound	Differentiation [1] [%]	Aggregates [2] [%]	Aggregation [3] [%]
CC1(C)CCC(C)(C)c2nc(C(=O)Nc3cccc(C(=O)O)c3)cnc21	2	1	–
CC1(C)CC(C)(C)c2nc(C(=O)Nc3ccc(C(=O)O)c(Cl)c3)cnc21	67	60	–
CC1(C)CC(C)(C)c2nc(C(=O)Nc3cccc(C(=O)O)c3)cnc21	0	0	–
COc1cc(C(=O)O)ccc1NC(=O)c1cnc2c(n1)C(C)(C)CC2(C)C	6	0	–
CC1(C)CC(C)(C)c2nc(C(=O)Nc3ccc(C(=O)O)cc3)cnc21	46	67	–
COc1cc(C(=O)O)ccc1NC(=O)/C=C(C)/C=C/C1=C(C)CCCC1(C)C	9	2	–
COC(=O)c1ccc(NC(=O)c2cnc3c(n2)C(C)(C)CC3(C)C)cc1Cl	69	50	–
CC1=C(/C=C/C(C)=C/C(=O)N(C)c2ccc(C(=O)O)cc2)C(C)(C)CCC1	4	1	–
CC1=C(/C=C/C(C)=C/C(=O)Nc2ccc(C(=O)O)cc2)C(C)(C)CCC1	79	68	–
COC(=O)c1ccc(N(C)C(=O)c2cnc3c(n2)C(C)(C)CC3(C)C)cc1	7	0	–
CN(C(=O)c1cnc2c(n1)C(C)(C)CCC2(C)C)c1ccc(C(=O)O)cc1	15	0	–
COC(=O)c1ccc(Cl)c(NC(=O)c2cnc3c(n2)C(C)(C)CCC3(C)C)c1	7	0	–
COC(=O)c1ccc(NC(=O)c2cnc3c(n2)C(C)(C)CCC3(C)C)cc1Cl	47	74	–
COC(=O)c1cccc(NC(=O)c2cnc3c(n2)C(C)(C)CC3(C)C)c1	0	2	–
COC(=O)c1ccc(Cl)c(NC(=O)c2cnc3c(n2)C(C)(C)CC3(C)C)c1	4	0	–
COC(=O)c1cc(NC(=O)c2cnc3c(n2)C(C)(C)CC3(C)C)cc(C(=O)OC)c1	4	1	–
COC(=O)c1ccc(OC)c(NC(=O)c2cnc3c(n2)C(C)(C)CCC3(C)C)c1	0	0	–
COC(=O)c1cccc(NC(=O)c2cnc3c(n2)C(C)(C)CCC3(C)C)c1	6	0	–
CC1(C)CCC(C)(C)c2nc(C(=O)Oc3ccc(C(=O)O)cc3)cnc21	47	–	0
COc1ccc(C(=O)O)cc1NC(=O)c1cnc2c(n1)C(C)(C)CC2(C)C	3	0	–
COC(=O)c1ccc(NC(=O)c2cnc3c(n2)C(C)(C)CCC3(C)C)cc1	76	75	–
COC(=O)c1ccc(NC(=O)c2cnc3c(n2)C(C)(C)CC3(C)C)cc1	43	52	–
CC1(C)CC(C)(C)c2nc(C(=O)Nc3cc(C(=O)O)cc(C(=O)O)c3)cnc21	2	2	–
COc1cc(C(=O)O)ccc1NC(=O)c1cnc2c(n1)C(C)(C)CCC2(C)C	30	0	–
COC(=O)c1cc(NC(=O)c2cnc3c(n2)C(C)(C)CCC3(C)C)cc(C(=O)OC)c1	2	0	–
COC(=O)c1ccc(NC(=O)c2cnc3c(n2)C(C)(C)CC3(C)C)c(OC)c1	13	0	–
COC(=O)c1ccc(OC)c(NC(=O)c2cnc3c(n2)C(C)(C)CC3(C)C)c1	1	0	–
CC1(C)CCC(C)(C)c2nc(C(=O)Nc3ccc(C(=O)O)cc3)cnc21	73	70	–
CC1(C)CC(C)(C)c2nc(C(=O)Nc3cc(C(=O)O)ccc3Cl)cnc21	20	2	–
CC1=C(/C=C/C(C)=C/C=C/C(C)=C/C(=O)O)C(C)(C)CCC1 [TRETINOIN]	91	–	86
